Most compounds without a hit are left out; they make up all but 1.9% or so of the library.
Rce1 inh = inhibitors of yeast Ras-converting enzyme. Q03530. yeast membranes, quenched prenylated peptide cleavage fluorescence. calls only. actives 0.27% (n = 290,000);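 active = fall in fluorescence gain of 50% or more versus controls, with final raw signal at or below 3038400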;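 also: plate controls were neutral control wells for no effect and wells lacking membranes for full effect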
Target sequence (Q03530 whole entry, looked up): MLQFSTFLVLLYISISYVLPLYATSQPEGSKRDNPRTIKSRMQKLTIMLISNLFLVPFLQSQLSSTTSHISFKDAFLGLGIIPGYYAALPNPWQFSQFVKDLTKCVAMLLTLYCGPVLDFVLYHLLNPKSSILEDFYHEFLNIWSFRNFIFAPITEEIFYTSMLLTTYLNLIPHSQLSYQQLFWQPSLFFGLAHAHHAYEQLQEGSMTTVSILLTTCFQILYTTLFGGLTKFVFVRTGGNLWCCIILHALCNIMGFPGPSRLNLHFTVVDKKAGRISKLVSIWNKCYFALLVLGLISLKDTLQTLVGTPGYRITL
V-ATPase pH = regulators of yeast V-ATPase proton transport | S. cerevisiae, pHLuorin cytosolic pH fluorescence | response, % at 10 µM | actives 0.37% (n = 350,000) | AID 504577; in the data active = response mostly above about 7.3%, no sharp cut-off; inactive = mostly below about 5.4%; also: actives read high
proKLK7 act = activators of human kallikrein-7 zymogen | P49862 | purified proKLK7, EDANS-DABCYL substrate fluorescence; 100% is mature enzyme control, 0% vehicle | activation, % at 7 µM | actives 0.9% (n = 370,000) | AID 652039;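 active = activation above the mean of all tested compounds plus 3 SD, computed per campaign excluding outliers beyond control limits, cut at about 13% in these data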
T cell HTS = modulates CD8 T cell binding to vesicles; actives 0.068% (n = 330,000); response (vesicle binding), % at 7 µM; 2C CD8+ T cell-vesicle binding, flow cytometry; hits give low values;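 active = response, share of CD8 T cells binding vesicles, and their 90th percentile fluorescence all below set limits, cut at about 80% in these data, passing the limit was not always enough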;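 also: values below 100% mean blocked vesicle binding to the CD8+ T cells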
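Assay system – 2C mouse CD8+ T cells · Also added – QL9-loaded Drosophila micro-vesicles · Timing – Cell–vesicle co-incubation 1.5 h at 37 °C, staining 20 min on ice · Signal – flow cytometry of vesicle-bound cells · Measure – percent CD8+ FL2 mean versus row control · Controls – Peptide-free naked vesicles (low) and QL9 vesicles with 0.7% DMSO vehicle (high)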
CR mimetic SO = yeast age-related superoxide inhibition as caloric restriction mimetic | S. cerevisiae aged cells, superoxide DHE fluorescence; hits give low values | superoxide response (% of plate mean), % at 10 µM | actives 0.18% (n = 330,000) | AID 2690;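 active = superoxide response under a set limit, about three screen SD below normal, cut at about 65% in these data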;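 also: yeast aged for seven days with compound at 30 °C before DHE staining; 100% = average MFI of all compound-treated wells on the plate with controls excluded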
beta cell repl = MIN6 beta-cell proliferation induction; MIN6 cells proliferation, ATPlite luminescence, 48 h; cells starved in 0.2% serum; 100% = growth in 10% serum; proliferation, % at 10 µM; actives 0.29% (n = 330,000);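 active = compounds whose signal lies at least 3.5 SD above the mean of all wells on their plate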;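 also: 0% = DMSO-treated cells in low-serum medium and 100% = 10% serum control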
Superoxide pick = confirmation of caloric restriction mimetics inhibiting yeast age-related superoxide | shares compounds with CR mimetic SO | S. cerevisiae aging, superoxide DHE fluorescence; hits give low values | superoxide response (% of plate), % at 10 µM | actives 1% (n = 850) | AID 434994;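 active = superoxide signal below 65% of the plate average of sample wells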;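 also: cells aged with compound for 7 days at 30 degrees C before staining; 100% equals mean DHE fluorescence of all compound wells on the plate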
DHE counter = compound alters DHE oxidation or fluorescence in yeast | S. cerevisiae BY4741, flow cytometry; hits give low values | shares compounds with CR mimetic SO | 850 tested, under 10 active | fluorescence response, % at 10 µM | AID 435000;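 active = fluorescence response below 15%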;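 also: percent of the mean fluorescence averaged over all compound wells on the plate; lower means stronger quenching of DHE signal or ROS scavenging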
An asterisk follows results filed as active; i = inactive; / = not tested or not shown.

SMILES	Rce1 inh	V-ATPase pH	proKLK7 act	T cell HTS	CR mimetic SO	beta cell repl	Superoxide pick	DHE counter
COC(=O)c1cccc(S(=O)(=O)N2CCCC2)c1	i	3	0	287	91	-2	98	87
Cc1cccc(-c2nnc(SCC(=O)c3ccc(F)cc3)n2C)c1	/	/	0	/	/	/	/	/
COc1c(C)cc(S(=O)(=O)N2CCCC2)c(C)c1C	i	-2	0	208	109	0	97	95
Cc1ccc(CN(CC(=O)NCCc2ccccc2)C(=O)CCCC(=O)Nc2cc(C)on2)cc1	i	2	0	387	64*	-2	108	91
O=c1c2sc(-c3ccccc3)cc2nc2n1CCC2	i	1	1	130	48*	-2	83	107
COC(=O)C(C(=O)OC)[C@H]1C=C[C@@H](C(=O)NS(=O)(=O)c2ccc(C)cc2)N(C(C)=O)C1	/	/	0	/	/	/	/	/
COc1ccc(S(=O)(=O)N2CCC3(CC2)CC(=O)c2ccccc2O3)cc1C	i	-3	-1	238	65*	-3	100	96
CCc1c(C)nc2cc(-c3ccccc3)[nH]n2c1=O	i	-1	-13	343	94	-3	103	98
COC(=O)c1cnc(N)s1	/	0	0	/	/	/	/	/
CCSc1ncc(Cl)c(C(=O)Nc2ccccc2C)n1	i	5	1	161	62*	-2	118	123
CN(c1ccccc1)S(=O)(=O)c1ccc(NC(=O)c2nc(S(C)(=O)=O)ncc2Cl)cc1	i	5	5	45	62*	-7	101	95
CSCCC(NC(=O)C1CCC(C)CC1)C(=O)NCCN1CCOCC1 (configuration not stated)	i	0	-1	198	58*	-3	98	97
CC(C)(C)c1ccc(-n2ncc3c2CCCC3NC(=O)c2csnn2)cc1 (configuration not stated)	i	0	0	532	58*	-3	101	104
O=C(COC(=O)c1c(Cl)ccc(Cl)c1Cl)NCC1CCCO1 (configuration not stated)	/	0	1	298	93	4	/	/
CC(=O)c1ccc(NC(=S)NC(=O)/C=C/c2ccc(F)cc2)cc1	i	-2	/	205	49*	-4	102	105
COc1cc2c(cc1OC)[N+]([O-])=C(c1ccccc1)C2=O	/	/	1	/	/	/	/	/
CC(=O)c1ccc(N/N=C2/CCCNC2=O)cc1	i	4	0	278	63*	-1	107	102
C=CCNS(=O)(=O)c1cccc(C(C)=O)c1	i	5	1	162	87	-1	/	/
O=C(NCc1ccccc1F)C12CC3CC(CC(C3)C1)C2	i	8	0	614	104	-2	/	/
Cc1n[nH]c(=S)n(/N=C/c2cccc([N+](=O)[O-])c2)c1=O	i	3	0	205	61*	-3	97	95
Cc1ccc2oc(C(=O)N(C)Cc3ccon3)c(C)c2c1	i	0	0	220	102	5	/	/
COc1cccc(NS(=O)(=O)c2csc(C(N)=O)c2)c1	i	-2	0	242	90	0	/	/
O=C(Cc1ccc(-n2c(=S)[nH]c3ccccc3c2=O)cc1)N1CCN(c2ccccc2)CC1	i	2	0	264	65*	-1	96	93
CCn1c(=O)c(-c2cc(=O)[nH][nH]2)c(O)c2ccccc21	i	-4	0	51	81	1	/	/
Cc1cc(N)n2nc(-c3ccccc3)c(-c3ccccc3)c2n1	i	-4	/	257	106	0	100	93
CSc1ncc(Cl)c(C(=O)Nc2ccccc2C)n1	i	1	0	135	103	-3	101	107
O=C(Oc1ccc([N+](=O)[O-])cc1)C1CC(=O)N(c2ccc3c(c2)OCCO3)C1 (configuration not stated)	/	-1	-1	338	119	-2	/	/

Screens (PubChem BioAssay)
